The values below come from ChEMBL document CHEMBL3797161, “Design, Synthesis, and Immunological Evaluation of Benzyloxyalkyl-Substituted 1,2,3-Triazolyl α-GalCer Analogues” (ACS Med Chem Lett, 2016).

Each structure is given as a SMILES string. The source made the active and inactive calls. No cut-off for these calls is given here.

Series [1] is filed under the species Mus musculus. Description: Binding affinity to CD1D in Balb/c mouse splenocytes assessed as increase in IL-2 production at 10 to 1000 ng/ml after 48 hrs by sandwich ELISA. The series is classed as cell-based. The method, boiled down: (§1)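 Splenocytes isolated from BALB/c mice were cultured in vitro with glycolipid (dissolved in DMSO) at 10, 100 or 1000 ng/mL for 48 h. IL-2, IL-4 and IFN-γ in the culture were measured by ELISA.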
A general note: ELISA stands for enzyme-linked immunosorbent assay.

For another series, the system named is T-cell. Description: Binding affinity to CD1D in Balb/c mouse splenocytes assessed as T cell stimulation by measuring increase in cytokine expression after 48 hrs by sandwich ELISA. It is filed as cell-based. The essentials: as §1
A short description of series [2]: Cytotoxicity against Balb/c mouse splenocytes assessed as reduction in cell proliferation up to 1000 ng/ml after 48 hrs by MTT assay. The series is classed as cell-based. To be noted: splenocyte. The essentials:
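Splenocytes from BALB/c mice were exposed to glycolipid at up to 1000 ng/mL for 48 h. Proliferation was read by MTT relative to untreated cells.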
(In general: Formazan colour is commonly taken as a measure of viable cells.)

The nature of series [3]: Solubility of compound in DMSO at 10 to 1000 ng/ml. The series is classed as physicochemical.
Series [4] is filed under the species Mus musculus. Description: Binding affinity to CD1D in Balb/c mouse splenocytes assessed as increase in IFN-gamma production at 1000 ng/ml after 48 hrs by sandwich ELISA. The series is classed as cell-based.
The species entered for series [5] is Mus musculus. Kind of series: Binding affinity to CD1D in Balb/c mouse splenocytes assessed as increase in IFN-gamma production at 1000 ng/ml at 24 hrs by sandwich ELISA. The series is classed as cell-based. The essentials: (§2)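 For cytokine kinetics, BALB/c mouse splenocytes were treated in vitro with glycolipid at 1000 ng/mL. Culture supernatants were sampled at 2, 12 and 24 h, and IL-4 and IFN-γ were quantified.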

Series [6] is filed under the species Mus musculus. Description: Binding affinity to CD1D in Balb/c mouse splenocytes assessed as increase in IFN-gamma production at 10 to 1000 ng/ml after 48 hrs by sandwich ELISA. The series is classed as cell-based. The method, boiled down: as §1
The species entered for series [7] is Mus musculus. Description: Binding affinity to CD1D in Balb/c mouse splenocytes assessed as increase in IL-4 production at 10 to 1000 ng/ml after 48 hrs by sandwich ELISA. The series is classed as cell-based. The method, boiled down:
as §1

In series [8] the test system is Mus musculus. Kind of series: Stimulation of IFN-gamma production in Balb/c mouse at 1 ug, iv after 2 to 48 hrs by sandwich ELISA. It is filed as functional, organism-based. The essentials:
(§3)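 BALB/c mice received glycolipid intravenously, 1 μg per animal. IFN-γ and IL-4 expression was then measured in vivo.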

The subject of series [9] is Mus musculus. Kind of series: Stimulation of IL-4 production in Balb/c mouse at 1 ug, iv after 2 to 48 hrs by sandwich ELISA. The series is classed as functional, organism-based. The essentials: as §3
The target in series [10] is T1, Antigen-presenting glycoprotein CD1d (Homo sapiens) (UniProt P15813).
T1 sequence (whole entry): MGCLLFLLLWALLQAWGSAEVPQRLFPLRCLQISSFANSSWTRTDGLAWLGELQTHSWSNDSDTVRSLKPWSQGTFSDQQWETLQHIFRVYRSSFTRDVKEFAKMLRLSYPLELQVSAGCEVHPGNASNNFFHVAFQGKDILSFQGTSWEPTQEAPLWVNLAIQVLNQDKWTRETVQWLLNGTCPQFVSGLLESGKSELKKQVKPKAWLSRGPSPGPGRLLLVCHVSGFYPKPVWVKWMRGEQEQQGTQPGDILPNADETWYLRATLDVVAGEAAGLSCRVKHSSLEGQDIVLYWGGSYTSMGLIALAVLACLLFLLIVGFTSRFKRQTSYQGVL
Kind of series: Binding affinity to CD1D (unknown origin) assessed as increase in IL-2 production at 100 ng/ml preincubated for 16 hrs followed by Valpha-14 Vbeta-8.2 DN3A4-1.2(1.2) iNKT hybridoma cells addition to compound-CD1D mixture measured after 16 hrs by sandwich ELISA. The method, boiled down: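 Glycolipid incubated with CD1d protein for 16 h, then exposed to Vα14 Vβ8.2 DN3A4–1.2 (1.2) iNKT hybridoma cells; IL-2 secreted into the medium quantified.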

For series [11], the species on record is Mus musculus. Kind of series: Binding affinity to CD1D in Balb/c mouse splenocytes assessed as increase in IFN-gamma production at 1000 ng/ml up to 12 hrs by sandwich ELISA. The series is classed as cell-based. The essentials: as §2
Series [12] is filed under the species Mus musculus. Kind of series: Binding affinity to CD1D in Balb/c mouse splenocytes assessed as increase in IL-4 production at 1000 ng/ml at 2 hrs by sandwich ELISA. It is filed as cell-based. The method, boiled down:
as §2

The species named for series [13] is Mus musculus. Description: Binding affinity to CD1D in Balb/c mouse splenocytes assessed as increase in IL-4 production at 1000 ng/ml up to 24 hrs by sandwich ELISA. The series is classed as cell-based. The essentials:
as §2

Turning to `CCCCCCCCCCCCCC[C@@H](O)[C@@H](O)[C@H](CO[C@H]1O[C@H](CO)[C@H](O)[C@H](O)[C@H]1O)n1cc(COCCCCCCOCc2ccccc2)nn1`, the result in the series listed under Mus musculus [1] and in the series filed under Mus musculus [4] was Active. The Activity entry in the series on T-cell is “Dose-dependent effect”; in [2], “Non-toxic”. Besides, the solubility result in series [3] is given as “soluble”.
Consider `CCCCCCCCCCCCCC[C@@H](O)[C@@H](O)[C@H](CO[C@H]1O[C@H](CO)[C@H](O)[C@H](O)[C@H]1O)n1cc(COCCCCCCCCCCOCc2ccccc2)nn1`, for which the outcome in the series filed under Mus musculus [1] was Active. The Activity result with T-cell was “Dose-dependent effect”; in series [2] it was “Non-toxic”. In addition, the solubility entry in series [3] is “soluble”.
For the compound `CCCCCCCCCCCCCCCCCCCCCCCCCC(=O)N[C@@H](CO[C@H]1O[C@H](CO)[C@H](O)[C@H](O)[C@H]1O)[C@H](O)[C@H](O)CCCCCCCCCCCCCC` [RGI-7000], the result in the series listed under Mus musculus [1], in the series filed under Mus musculus [5], in the series listed under Mus musculus [6], in the series filed under Mus musculus [7], in the series on Mus musculus [8] and in the series on Mus musculus [9] was Active. Besides, the outcome (in series [10]; in the series filed under Mus musculus [11]; in the series filed under Mus musculus [12]; in the series filed under Mus musculus [13]) was Active. Further, in series [2], the Activity entry is reported as “Non-toxic”.
For `CCCCCCCCCCCCCC[C@@H](O)[C@@H](O)[C@H](CO[C@H]1O[C@H](CO)[C@H](O)[C@H](O)[C@H]1O)n1cc(COCCCCCCCCCCCCOCCCCCCOCc2ccccc2)nn1`, the result (in the series listed under Mus musculus [1]; in the series listed under Mus musculus [5]; in the series listed under Mus musculus [6]; in the series listed under Mus musculus [7]; in series [10]; in the series filed under Mus musculus [12]) was Active. Further, the Activity entry is “Dose-dependent effect” in the series with T-cell and “Non-toxic” in [2]. The outcome in the series with Mus musculus [8], with Mus musculus [9], in the series listed under Mus musculus [11] and in the series filed under Mus musculus [13] was inactive. The solubility result in [3] was “soluble”.
Turning to `CCCCCCCCCCCCCC[C@@H](O)[C@@H](O)[C@H](CO[C@H]1O[C@H](CO)[C@H](O)[C@H](O)[C@H]1O)n1cc(COCCCCCCCCCCCCOCCCCOCc2ccccc2)nn1`, the outcome (in the series filed under Mus musculus [1]; in the series listed under Mus musculus [5]; in the series filed under Mus musculus [6]; in the series filed under Mus musculus [7]; in series [10]; in the series filed under Mus musculus [12]) was Active. Further, the results for the Activity entry (with T-cell; in series [2]) were “Dose-dependent effect” and “Non-toxic”, respectively. Moreover, the outcome in the series with Mus musculus [8], with Mus musculus [9], in the series listed under Mus musculus [11] and in the series listed under Mus musculus [13] was inactive. The solubility result in series [3] is listed as “soluble”.
Regarding `CCCCCCCCCCCCCC[C@@H](O)[C@@H](O)[C@H](CO[C@H]1O[C@H](CO)[C@H](O)[C@H](O)[C@H]1O)n1cc(COCCCCCCCCOCc2ccccc2)nn1`, the result in the series listed under Mus musculus [1], with Mus musculus [8] and in the series with Mus musculus [9] was Active. Also, the Activity result in the series with T-cell is “Dose-dependent effect”; in series [2] it was “Non-toxic”. The solubility entry in [3] is “soluble”.
On to `CCCCCCCCCCCCCC[C@@H](O)[C@@H](O)[C@H](CO[C@H]1O[C@H](CO)[C@H](O)[C@H](O)[C@H]1O)n1cc(COCCCCCCCCCCCCOCCOCc2ccccc2)nn1`, for which the outcome in the series filed under Mus musculus [1] and in the series filed under Mus musculus [4] was Active. The Activity result in the series with T-cell was “Dose-dependent effect”; in series [2], “Non-toxic”. The solubility entry in series [3] is “soluble”.
`CCCCCCCCCCCCCC[C@@H](O)[C@@H](O)[C@H](CO[C@H]1O[C@H](CO)[C@H](O)[C@H](O)[C@H]1O)n1cc(COCCCCCCCCCCCCOCc2ccccc2)nn1`: the outcome in the series filed under Mus musculus [1] was Active. Besides, the Activity entry in the series on T-cell is “Dose-dependent effect”; in series [2] it was “Non-toxic”. Moreover, the solubility result in [3] is “soluble”.
As to `CCCCCCCCCCCCCC[C@@H](O)[C@@H](O)[C@H](CO[C@H]1O[C@H](CO)[C@H](O)[C@H](O)[C@H]1O)n1cc(COCCOCc2ccccc2)nn1`, in the series filed under Mus musculus [1], the outcome was inactive. Besides, the Activity entry is “Dose-dependent effect” in the series with T-cell and “Non-toxic” in series [2]. For the same compound, the solubility entry in [3] is recorded as “soluble”.
Regarding `CCCCCCCCCCCCCC[C@@H](O)[C@@H](O)[C@H](CO[C@H]1O[C@H](CO)[C@H](O)[C@H](O)[C@H]1O)n1cc(COCCCCOCc2ccccc2)nn1`, the result in the series filed under Mus musculus [1] was Active. The figures for the Activity result (in the series on T-cell; in series [2]) were “Dose-dependent effect” and “Non-toxic”, respectively. In addition, the solubility result in series [3] is “soluble”.
